PfHsp90 set2: growth inhibition of PfHsp90-expressing yeast, primary screen, antimalarial PfHsp90 inhibitor project, S. cerevisiae, BacTiter-Glo luminescence, single point, set 2 | inhibition, % at 9.4 µM | BacTiter-Glo ATP, 48 h; yeast lacking PDR1 and PDR3 efflux regulators | 310,000 compounds, 0.32% hits;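 active = every replicate shows inhibition above about 80%, whatever the replicate mean, limit read from the data; inconclusive = mean inhibition reaches the set limit but some replicate falls short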;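 note: 0% = DMSO neutral controls and 100% = 20 µM radicicol positive controls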
Arr AP2 block: inhibitors of beta-arrestin/AP2 binding, primary screen, biochemical, GPCR trafficking, flow cytometry; beta-arrestin 1 C-terminal peptide binding to AP2 beta2-adaptin appendage (human); FITC-arrestin peptide / GST-AP2 beads; AP2 beta2 appendage carries R879A mutation; inhibition, % at 10 µM; 340,000 compounds, 0.31% hits; AID 504490, 2011;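 active = inhibition above a set limit, near 3 SD of compounds lacking own fluorescence, cut at about 54% in these data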;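 note: plate controls were DMSO wells for no effect and 5 µM unlabelled arrestin peptide for full effect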
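Material – AP2 appendage R879A on GSH beads · Buffer or medium – PBS with 0.05% Tween 20 and 0.1% BSA · Probe or stimulus – fluorescein-tagged arrestin peptide at 50 nM final · Incubation – compound with beads 12 min RT, then probe 1 h RT · Detection – high-throughput flow cytometry of beads, ex 488, em 535 nm · Evaluation – percent response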
HIV Env fusion: inhibitors of HIV-1 Env-driven cell-cell fusion, primary screen, HeLa-JRFL effector, CEM21 target cells, luciferase; inhibition, % at 12.3 µM; 360,000 compounds, 1.1% hits; AID 651610, 2012;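 active = mean replicate inhibition score of at least 50 and every replicate individually at or above 50; inconclusive = only one of the two criteria met; inactive = mean below 50 and not all replicates reaching 50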;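 note: 0% = plate neutral controls and 100% = maraviroc near 300 nM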
Rtt109 Vps75: inhibitors of C. albicans Rtt109/Vps75 HAT, primary screen, biochemical, ThioGlo CoA-SH fluorescence, plate reader | Histone acetyltransferase RTT109 (Candida albicans (strain SC5314 / ATCC MYA-2876)), … | purified Rtt109/Vps75, 4 h | inhibition, % at 34.9 µM | 330,000 compounds, 0.16% hits;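 active = inhibition of at least 50% in every replicate; inconclusive = best replicate reaches 50% inhibition but some replicates fall short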
Target sequence (Q5AAJ8 whole entry, looked up): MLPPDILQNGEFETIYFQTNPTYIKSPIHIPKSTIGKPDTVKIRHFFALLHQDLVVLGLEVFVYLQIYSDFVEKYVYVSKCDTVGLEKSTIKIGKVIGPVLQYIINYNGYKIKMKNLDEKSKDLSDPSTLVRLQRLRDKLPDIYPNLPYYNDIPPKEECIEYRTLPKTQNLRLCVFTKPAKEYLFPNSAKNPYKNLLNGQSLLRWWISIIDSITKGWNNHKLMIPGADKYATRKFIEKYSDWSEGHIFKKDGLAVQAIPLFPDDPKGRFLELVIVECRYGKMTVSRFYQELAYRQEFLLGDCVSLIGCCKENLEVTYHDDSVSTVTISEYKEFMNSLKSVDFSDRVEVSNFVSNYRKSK
Glyco luc inh: increase of ERlucT glycosylation luciferase signal, primary screen, N-linked glycosylation inhibitor project, D54 ERlucT cells, luminescence, set 2 | D54 ERlucT glycosylation luciferase reporter, 24 h; percent of 100 nM tunicamycin response | reporter increase, % at 12.5 µM | 360,000 compounds, 0.23% hits | AID 588692, 2011;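 active = mean luciferase reporter signal, scaled so untreated is 0 and the glycosylation-blocking control 100, at or above a set limit in every replicate; inconclusive = mean reaches the limit but not every replicate does; inactive = mean below the limit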;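 note: luciferase carries N-glycosylation sites so blocking glycosylation raises the light; 0% = median of neutral control wells and 100% = median of 100 nM tunicamycin wells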
PAX8 reporter: inhibitors of PAX8-driven TPO luciferase reporter, primary screen, RMG-I cells, single concentration. SteadyGlo, 24 h. inhibition, % at 12.6 µM. 360,000 compounds, 1.2% hits;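 active = mean replicate inhibition at least 60% with every replicate also reaching 60%; inconclusive = only one of the two criteria is met; inactive = mean below 60% and not all replicates reaching 60%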;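 note: luciferase light reporting Pax8 driven TPO promoter activity; plate controls were median of neutral control wells for no effect and mitoxantrone controls for full effect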
Starred values were filed as active, the others as inactive; i = inactive; ? = inconclusive; nt = not tested or not shown; [ ] = remark or other dose. The list is not random: actives were taken first. Their share in the collection is about 2.3%.

SMILES	PfHsp90 set2	Arr AP2 block	HIV Env fusion	Rtt109 Vps75	Glyco luc inh	PAX8 reporter
Cc1cc2nc(-c3ccccc3)c(Cc3cccc(F)c3)n2c(C)c1Br	nt	nt	74*	nt	-2	22
COc1ccc(S(=O)(=O)Nc2ccc3c(c2)C(=O)N([C@@H](C)CO)C[C@H](C)[C@H](CN(C)S(=O)(=O)c2ccccc2)OCCCC[C@H](C)O3)cc1	nt	nt	nt	nt	nt	29
COc1ccc(-n2cnc3ccccc32)cc1	8	-4	nt	-7	-10	nt
C[C@@H]1CCCCO[C@@H](CN(C)C(=O)Nc2ccccc2)[C@H](C)CN([C@H](C)CO)C(=O)c2cc(NC(=O)Nc3ccc(C(F)(F)F)cc3)ccc2O1	nt	nt	nt	nt	nt	86*
CC(C)(C)[S@@](=O)N1Cc2cc(C(=O)NCCN3CCCC3)nc(-c3cccc(-c4cccc(C#N)c4)c3)c2[C@H]1CCO	nt	nt	-5[16.7 µM]	nt	nt	-16
COc1ccccc1C#Cc1ccc2c(c1)O[C@@H](CN(C)Cc1ccccc1)[C@H](C)CN([C@H](C)CO)S2(=O)=O	nt	nt	44[16.7 µM]	nt	nt	nt
NC(=O)NCC#Cc1ccc2c(c1)[C@]1(C(=O)N2)[C@H](c2ccc(O)cc2)N2[C@H](c3ccccc3)[C@H](c3ccccc3)OC(=O)[C@H]2[C@@H]1C(N)=O	nt	nt	-2[16.7 µM]	nt	nt	4
C[C@H](CO)N1C[C@H](C)[C@@H](CN(C)S(C)(=O)=O)Oc2ccc(NS(=O)(=O)c3ccc(Cl)cc3)cc2C1=O	nt	nt	-2[16.7 µM]	nt	nt	nt
CO[C@H]1CN(C)C(=O)c2cc(NS(=O)(=O)CC(F)(F)F)ccc2OC[C@@H](C)N(CC2CCCCC2)C[C@H]1C	nt	nt	15[16.7 µM]	nt	nt	3
O=C(CCCN1C(=O)/C(=C/c2ccccc2)SC1=S)Nc1cccc(O)c1	4	-4	10	1	-2	66*
COC(=O)[C@]1(C)N[C@H](CN(C)S(=O)(=O)c2ccc(-c3ccccc3)cc2)[C@@H]2C(=O)N(Cc3ccccc3)C(=O)[C@@H]21	-13	3	81*	-1	-1	8
Cc1cc([N+](=O)[O-])nn1Cc1ccc(C(=O)N/N=C/c2ccc(F)cc2)cc1	5	-5	3	-2	1	-11
CC(C)NC(=O)Nc1ccc2c(c1)C(=O)N(C)[C@H]1CC[C@H](CC(=O)Nc3ccccc3)O[C@@H]1CO2	nt	nt	4[16.7 µM]	nt	nt	-5
O=C(c1ccccn1)N1CC[C@@H]2[C@@H](CO)Nc3ccc(-c4ccccc4)cc3[C@@H]21	nt	nt	nt	nt	nt	-7
O=C(CSc1ncccc1-c1nc2ccccc2[nH]1)N1CCc2ccccc21	-2	4	nt	9	-6	90*
Cc1ccc(-c2ccc3c(c2)O[C@@H](CN(C)Cc2cccnc2)[C@H](C)CN([C@H](C)CO)S3(=O)=O)cc1	nt	nt	75*[16.7 µM]	nt	nt	nt
Cc1noc(C)c1S(=O)(=O)Nc1ccc2c(c1)CC(=O)N([C@@H](C)CO)C[C@@H](C)[C@H](CN(C)Cc1ccc(Cl)c(Cl)c1)O2	nt	nt	85*[16.7 µM]	nt	nt	88*
COc1ccc(NC(=S)Nc2ccc3snnc3c2)cc1	109*	3	-15	9	-2	-68
CC(=NNC(=S)N1CCN(C2CCCCCC2)CC1)c1ccccn1	103*	3	3	3	-3	94*
O=C(Nc1ccc(F)cc1)C1CCCN1S(=O)(=O)c1ccc(Br)cc1 (centres undefined)	5	-3	81*	1	-1	9
COc1ccc(-c2ccc(C3[C@@H]4CN(Cc5cccc(OC)c5)C[C@H]3N4)cc2)cc1 (some centres undefined)	nt	nt	nt	nt	nt	-3
O=C(CSc1nnc(CNc2ccc(F)cc2)o1)N1c2ccccc2Sc2ccccc21	-7	5	64*	1	-6	nt
